# Laboratory results taken from ChEMBL document CHEMBL3877291, “Structure-guided design of novel Trypanosoma brucei Methionyl-tRNA synthetase inhibitors” (Eur J Med Chem, 2016).
# How the values were obtained:
# [1] = Cytotoxicity against human HepG2 cells assessed as cell viability after 48 hrs by alamar blue assay; assay type: toxicity, cell-based
# Summary of the method: (§1)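 CRL-1855 cells grown in RPMI and HepG2 cells in DMEM/F-12, both with 10% FBS, penicillin and streptomycin. Plated at 5 × 10^3 per well with serial compound dilutions in quadruplicate for 48 h. Alamar Blue added for a further 4 h at 37 °C, 5% CO2. OD570–600 viability referenced to untreated cells.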
# [2] = Inhibition of Trypanosoma brucei methionyl tRNA synthetase preincubated for 15 mins followed by L-methionine substrate addition measured after 120 mins by ATP- depletion chemiluminescence assay
# Summary of the method: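 Triplicate. Compound pre-incubated 15 min at room temperature with 50 nM TbMetRS, 200 µg/mL E. coli tRNA, 0.1 U/mL pyrophosphatase, 0.2 mM spermine, BSA, DTT, 25 mM HEPES-KOH pH 7.9, 10 mM MgCl2, 50 mM KCl, 2% DMSO. Started with 100 nM ATP and 32 µM L-methionine; after 120 min, Kinase-Glo luminescence read. IC50 from sigmoidal dose-response fit.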
# [3] = Cytotoxicity against human CRL-1855 cells assessed as cell viability after 48 hrs by alamar blue assay; assay type: toxicity, cell-based; summary of the method: as §1
# Trypanosoma brucei [4] = test: Binding affinity to Trypanosoma brucei methionyl-tRNA synthetase assessed as change in melting temperature at 100 uM by SYPRO orange dye based thermal shift assay
# Summary of the method: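 TbMetRS in 100 mM HEPES pH 7.5, 100 mM NaCl, 10 mM ATP-Mg with SYPRO Orange; compound at 100 µM final. Fluorescence measured in triplicate from 25 to 90 °C in 0.2 °C steps. Tm taken as the temperature of the first-derivative maximum.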
# Trypanosoma brucei [5] = test: Antitrypanosomal activity against Trypanosoma brucei 427 bloodstream forms assessed as parasitic growth inhibition after 48 hrs by alamar blue assay; assay type: functional; conditions: Trypanosoma brucei, 427, 48 h
# Summary of the method: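 Bloodstream-form strain 427 trypomastigotes cultured in HMI-9 with 10% FBS, penicillin and streptomycin at 37°C, 5% CO2. Seeded at 1 × 10^4 per well, serial compound dilutions from 20 mM DMSO stocks, triplicate. Growth read with Alamar Blue at 48 h; pentamidine run as positive control in each assay.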
# [6] = Selectivity index, ratio of EC50 for human CRL-1855 cells to EC50 for Trypanosoma brucei 427 bloodstream forms; assay type: toxicity, cell-based; conditions: read-out: Ratio EC50
# [7] = Cmax in mouse at 50 mg/kg, administered through oral gavage by LC-MS analysis; assay type: ADME, organism-based; design: dose 50 mg/kg, route oral; conditions: in vivo
# Summary of the method: (§2)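 Mice dosed by oral gavage at 50 mg/kg in 0.2 mL vehicle (7% tween80, 3% ethanol, 5% DMSO, 0.9% saline); plasma compound levels followed to give Cmax and AUC.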
# [8] = AUC in mouse at 50 mg/kg, administered through oral gavage by LC-MS analysis; assay type: ADME, organism-based; conditions: in vivo; summary of the method: as §2
# Trypanosoma brucei [9] = test: (§3) Inhibition of Trypanosoma brucei 427 recombinant full length N-terminal 6His-tagged methionyl tRNA synthetase expressed in Escherichia coli assessed as decrease in incorporation of [3H]L-methionine into tRNA at 10 uM preincubated for 15 mins followed by Escherichia coli tRNA addition measured after 120 mins by scintillation counting method
# Trypanosoma brucei [10] = test: as §3, with “1” for “10”
Compound,IC50 [2],ΔTm (Trypanosoma brucei [4]),EC50 (Trypanosoma brucei [5]),further results
Clc1cc(Cl)cc(CNCCCc2nc3ccc(Cl)nc3[nH]2)c1,< 0.05 µM,12.8 °C,0.307 µM,EC50 at 48 h [1]: 45.6 µM; EC50 at 48 h [3]: 45.7 µM
Clc1cc(Cl)cc(CNC2CN(c3nc4nc(Cl)ccc4[nH]3)C2)c1,2.17 µM,6.4 °C,15.3 µM,
Clc1cc(Cl)cc(CNC2CCCC(c3nc4cc(Cl)ccc4[nH]3)C2)c1 (stereo not given),0.58 µM,12.6 °C,1.95 µM,
Clc1cc(Cl)cc(CNC2CCN(c3nc4nc(Cl)ccc4[nH]3)CC2)c1,4.97 µM,5.8 °C,13.3 µM,
Clc1cc(Cl)cc(CNCCSc2nc3nc(Cl)ccc3[nH]2)c1,1.05 µM,,1.4 µM,
Clc1cc(Cl)cc(CN[C@@H]2CCN(c3nc4ccc(Cl)nc4[nH]3)C2)c1,0.696 µM,7.2 °C,9.01 µM,
Clc1cc(Cl)cc(CN[C@H]2CCN(c3nc4ccc(Cl)nc4[nH]3)C2)c1,< 0.05 µM,11.4 °C,1.54 µM,
Clc1cc(Cl)cc(CO[C@H]2CCCN(c3nc4nc(Cl)ccc4[nH]3)C2)c1,0.196 µM,7.5 °C,8.8 µM,
Clc1cc(Cl)cc(CN[C@H]2CCCN(c3nc4nc(Cl)ccc4[nH]3)C2)c1,< 0.05 µM,19 °C,0.039 µM,EC50 at 48 h [1]: 49 µM; selectivity ratio [6]: 751; EC50 at 48 h [3]: 29.3 µM; Cmax [7]: 37.6 µM; AUC [8]: 104 µM·h
O=C(Nc1cc(Cl)cc(Cl)c1)[C@H]1CCCN(c2nc3nc(Cl)ccc3[nH]2)C1,> 10 µM,2.6 °C,> 20 µM,
O=C(N[C@H]1CCCN(c2nc3nc(Cl)ccc3[nH]2)C1)c1cc(Cl)cc(Cl)c1,> 10 µM,0 °C,> 20 µM,
O=C(Cc1cc(Cl)cc(Cl)c1)N1CCCC(c2nc3c(Cl)cccc3[nH]2)C1 (stereo not given),0.926 µM,7.4 °C,8.81 µM,
O=C(Cc1cc(Cl)cc(Cl)c1)N1CCCC(c2nc3ccccc3[nH]2)C1 (stereo not given),0.288 µM,7.8 °C,> 5 µM,
Clc1cc(Cl)cc(CNC2CCCN(c3nc4nc(Cl)ccc4[nH]3)C2)c1 (stereo not given),< 0.05 µM,18.4 °C,0.082 µM,EC50 at 48 h [1]: > 50 µM; EC50 at 48 h [3]: 46.2 µM
Clc1cc(Cl)cc(NCC2CCCN(c3nc4nc(Cl)ccc4[nH]3)C2)c1 (stereo not given),< 0.05 µM,14.4 °C,0.343 µM,EC50 at 48 h [1]: 29.2 µM; EC50 at 48 h [3]: 15.4 µM
Clc1cc(Cl)cc(CNCCCc2nc3ccc(Cl)cc3[nH]2)c1,0.243 µM,10.8 °C,2.15 µM,
CCN(CC)CCCC(C)Nc1c2ccc(Cl)cc2nc2ccc(OC)cc12 (stereo not given) [QUINACRINE],,,,EC50 at 48 h [1]: 11.9 µM; EC50 at 48 h [3]: 2.12 µM
Clc1cc(Cl)cc(CN[C@@H]2CCC[C@H](c3nc4nc(Cl)ccc4[nH]3)C2)c1,0.106 µM,13.1 °C,0.58 µM,
Clc1cc(Cl)cc(CNC2CCCCN(c3nc4nc(Cl)ccc4[nH]3)C2)c1 (stereo not given),0.682 µM,6.8 °C,1.81 µM,
Clc1cc(Cl)cc(CNC2CCCC(c3nc4nc(Cl)ccc4[nH]3)C2)c1 (stereo not given),0.124 µM,14.2 °C,0.359 µM,EC50 at 48 h [1]: 32.3 µM; EC50 at 48 h [3]: 33.1 µM
Cc1cc2cc(C(=O)N3CCCC(c4nc5ccccc5[nH]4)C3)ccc2o1 (stereo not given),,,,inhibition (Trypanosoma brucei [9]): 78%; inhibition (Trypanosoma brucei [10]): 20%
N=C(N)c1ccc(OCCCCCOc2ccc(C(=N)N)cc2)cc1 [PENTAMIDINE],,,0.0009 µM,
Clc1cc(Cl)cc(CN[C@@H]2CCCN(c3nc4nc(Cl)ccc4[nH]3)C2)c1,0.192 µM,13.1 °C,0.999 µM,
O=C(Cc1cc(Cl)cc(Cl)c1)N1CCCC(c2nc3cc(Cl)ccc3[nH]2)C1 (stereo not given),0.06 µM,7.2 °C,1.4 µM,EC50 at 48 h [1]: 35.4 µM; EC50 at 48 h [3]: 22.8 µM
Clc1cc(Cl)cc(CCN2CCCC(c3nc4nc(Cl)ccc4[nH]3)C2)c1 (stereo not given),> 10 µM,6 °C,3.76 µM,
